Test results published in PubChem BioAssay.
Activity calls are given as the source filed them.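 The calls were made as follows, unless noted: active = visual image review flags a hit and inhibition of aggregation exceeds 20%; inconclusive = visual hit but inhibition at or below 20%; inactive = no hit on visual image review.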

Experiments:
[1] = inhibitors of TNFa-induced NFkB p65 translocation, primary screen, imaging, HUVEC, MLSMR starter and 10KST1 sets (AID 438;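 active = inhibition above 20% together with a positive visual image hit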;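 also: compound added about 3h40 before a 20 min TNFalpha stimulation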;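 as to inhibition: signal is the nuclear over cytoplasmic p65 intensity ratio per well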); settings: HUVEC TNFa-induced p65 nuclear translocation; cell count: measured here: nuclei count (cytotoxicity indicator), at 2.08 µM; inhibition: at 2 µM, stronger effect = higher value, 0% TNFa-plus-vehicle, 100% no-TNFa wells
[2] = reduction of polyQ htt aggregates in cells – imaging, exon1htt(103Q)mCFP cells, high-content imaging, primary screen (AID 483); settings: exon1htt(103Q)mCFP cell line, aggregate imaging, at 2 µM; inhibition of aggregation: stronger effect = higher value; nuclei count: measured here: cell count, toxicity;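 also: compound exposure lasted 3 days before fixation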;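 as to nuclei count: percent of the per-plate median nuclei count of sample wells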
[3] = endothelial E-selectin expression blockers – imaging, HUVEC, immunofluorescence, MLSMR starter and 10KST1 sets, primary screen (AID 487;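 active = visually confirmed hit in the image check and inhibition above 20%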;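 as to inhibition: signal is fraction of cell area covered by stained E-selectin grains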;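 as to nuclei count: 100% = median nuclei count of all wells on the same plate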); settings: HUVEC TNFalpha-induced E-selectin immunofluorescence imaging, at 2 µM; inhibition: stronger effect = higher value; nuclei count: measured here: cell number, toxicity
[4] = biological target: Voltage-gated potassium channel subunit beta-2 (Rattus norvegicus) (UniProt P62483); test: inhibitors of rat Kvbeta2 reductase activity – biochemical, NADPH fluorescence, primary screen (AID 622;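 active = fluorescence slope higher than the sample average by over 3 SD, cut at about -0.22 in these data, passing the limit was not always enough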;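 also: slope of raw intensity against log time taken from 70 to 1610 s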); settings: recombinant KvBeta, 4-cyanobenzaldehyde reduction, at 10 µM, stronger effect = higher value
[5] = biological target: Voltage-gated potassium channel subunit beta-2 (Rattus norvegicus) (UniProt P62483); test: enhancers of rat Kvbeta2 NADPH turnover – biochemical, NADPH fluorescence, primary screen (AID 623;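 active = NADPH fluorescence slope more negative than the mean of all samples by about 3 SD, 99.7% confidence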;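 also: fluorescence intensity change per second fitted from 20 to 320 s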); settings: Recombinant KvBeta, NADPH fluorescence decrease slope, 10 min; at 10 µM; stronger effect = lower value
[6] = biological target: Muscarinic acetylcholine receptor M4 (Homo sapiens) (UniProt P08173); test: M4-linked GIRK flux change, two-sided – cell-based, HEK293 M4/GIRK, thallium flux, BTC-AM, M4 allosteric agonist project, primary screen (AID 625;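 active = fluorescence slope after compound addition differing from the mean of all tested samples at 99.7% confidence, mostly higher but some lower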;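 also: thallium influx through GIRK channels coupled to M4 in HEK293 cells with BTC-AM dye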); settings: at 10 µM, actives lie on both sides
Summary of the method: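 Material: M4/GIRK1/GIRK2 stable HEK293 cell line. Medium: pH 7.3 thallium assay buffer. Dosing: single compound concentration, 10 µM final. Schedule: 1 h dye loading, 2 min kinetic read. Measured by: kinetic fluorescence with BTC-AM dye. Read-out: post-addition slope, 15–24 s, of baseline-normalized fluorescence. Benchmarks: carbachol and DMSO controls.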

[7] = blockers of RIG-like receptor reporter activation – cell-based, Sendai virus stimulus, luciferase, 10K MLSCN set, TLR/RLR signaling modifier project, primary screen (AID 602276;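 active = inhibition at or above 50% at 10 µM; inactive = inhibition below 50%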;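 also: firefly luciferase from ISG56 promoter only with Renilla not read in this screen; 0% = Sendai virus plus DMSO and 100% = medium plus DMSO without virus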); settings: HEK293 RL24 IRF3 luciferase reporter, at 10 µM, stronger effect = higher value
[8] = TLR3 IRF3 reporter activation blockers – cell-based, poly I:C stimulus, luciferase, 10K MLSCN set, primary screen (AID 602277;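 active = inhibition of the reporter signal at or above 50%; inactive = inhibition below 50%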); settings: HEK293-TLR3 RL24 IRF3 luciferase reporter, at 10 µM, stronger effect = higher value

Chain of Muscarinic acetylcholine receptor M4 (Homo sapiens) (P08173 whole entry, looked up): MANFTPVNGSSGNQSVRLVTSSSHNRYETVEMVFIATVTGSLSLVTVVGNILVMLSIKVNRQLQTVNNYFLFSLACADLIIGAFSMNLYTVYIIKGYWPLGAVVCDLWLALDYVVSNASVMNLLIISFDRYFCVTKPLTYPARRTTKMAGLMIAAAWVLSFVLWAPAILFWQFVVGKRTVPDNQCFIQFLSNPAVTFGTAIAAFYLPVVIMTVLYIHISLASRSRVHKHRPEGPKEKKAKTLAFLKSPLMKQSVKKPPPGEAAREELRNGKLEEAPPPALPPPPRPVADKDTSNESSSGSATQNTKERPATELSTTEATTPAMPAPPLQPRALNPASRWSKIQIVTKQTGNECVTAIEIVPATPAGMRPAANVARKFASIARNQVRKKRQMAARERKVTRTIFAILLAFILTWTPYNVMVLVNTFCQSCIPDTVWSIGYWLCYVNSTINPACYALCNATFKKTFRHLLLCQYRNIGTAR
Chain of Voltage-gated potassium channel subunit beta-2 (Rattus norvegicus) (P62483 whole entry, looked up): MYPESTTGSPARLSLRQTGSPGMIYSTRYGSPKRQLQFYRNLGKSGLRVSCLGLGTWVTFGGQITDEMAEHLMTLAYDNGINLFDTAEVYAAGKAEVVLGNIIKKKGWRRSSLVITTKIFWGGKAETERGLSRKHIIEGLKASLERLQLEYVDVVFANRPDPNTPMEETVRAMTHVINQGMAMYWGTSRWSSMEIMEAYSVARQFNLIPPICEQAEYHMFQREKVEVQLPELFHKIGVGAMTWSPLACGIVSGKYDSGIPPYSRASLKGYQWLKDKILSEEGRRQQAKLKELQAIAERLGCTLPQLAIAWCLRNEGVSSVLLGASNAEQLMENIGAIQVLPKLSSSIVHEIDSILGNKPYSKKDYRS

Structure (SMILES): N#C/C(C(=O)N1CCOCC1)=C1/SC=C(c2ccccc2)N1c1ccccc1
- cell count [1]: 327
- inhibition [1]: -5.5% (inactive)
- inhibition of aggregation [2]: 13.8% (inactive)
- nuclei count [2]: 96.2%
- inhibition [3]: -118% (inactive)
- nuclei count [3]: 118%
- fluorescence slope [4]: -0.277 (inactive)
- NADPH fluorescence slope [5]: -3e-05 (inactive)
- fluorescence slope [6]: 0.00553 (inactive)
- inhibition [7]: 12.4% (inactive)
- inhibition [8]: 26.4% (inactive)

Structure (SMILES): O=C(NCc1ccco1)c1cc2n(n1)C(C(F)(F)F)CC(c1ccc(F)cc1)N2 (centres undefined)
- cell count [1]: 405
- inhibition [1]: 6.5% (inactive)
- inhibition of aggregation [2]: -12.7% (inactive)
- nuclei count [2]: 109%
- inhibition [3]: 8.6% (inactive)
- nuclei count [3]: 103%
- fluorescence slope [4]: -0.557 (inactive)
- NADPH fluorescence slope [5]: -7.3e-06 (inactive)
- fluorescence slope [6]: 0.00537 (inactive)
- inhibition [7]: 3.11% (inactive)
- inhibition [8]: 12.1% (inactive)

Structure (SMILES): NC(=O)SCC(=O)Nc1cccc(Cl)c1
- cell count [1]: 449
- inhibition [1]: -0.5% (inactive)
- inhibition of aggregation [2]: -7.6% (inactive)
- nuclei count [2]: 119%
- inhibition [3]: -267% (inactive)
- nuclei count [3]: 132%
- fluorescence slope [4]: -0.576 (inactive)
- NADPH fluorescence slope [5]: -1.5e-06 (inactive)
- fluorescence slope [6]: 0.00648 (inactive)
- inhibition [7]: 18.6% (inactive)
- inhibition [8]: 15.3% (inactive)

Structure (SMILES): O=C(O)CCc1ccc(-c2ccccc2)n1CC(=O)O
- cell count [1]: 355
- inhibition [1]: 2.4% (inactive)
- inhibition of aggregation [2]: -3.7% (inactive)
- nuclei count [2]: 112%
- inhibition [3]: -36.5% (inactive)
- nuclei count [3]: 114%
- fluorescence slope [4]: -0.564 (inactive)
- NADPH fluorescence slope [5]: -7.8e-05 (inactive)
- fluorescence slope [6]: 0.00623 (inactive)
- inhibition [7]: -9.35% (inactive)
- inhibition [8]: -25.1% (inactive)

Structure (SMILES): CC(Sc1nnc(-c2cc3ccccc3o2)n1-c1ccccc1)C(=O)O (centres undefined)
- cell count [1]: 613
- inhibition [1]: 0.8% (inactive)
- inhibition of aggregation [2]: 14.7% (inactive)
- nuclei count [2]: 105%
- inhibition [3]: -223% (inactive)
- nuclei count [3]: 108%
- fluorescence slope [4]: -0.585 (inactive)
- NADPH fluorescence slope [5]: -5.2e-05 (inactive)
- fluorescence slope [6]: 0.00554 (inactive)
- inhibition [7]: 21.2% (inactive)
- inhibition [8]: 39.8% (inactive)

Structure (SMILES): COc1ccccc1C(=O)Nc1ccc(N2CCN(S(C)(=O)=O)CC2)cc1
- cell count [1]: 320
- inhibition [1]: -6.8% (inactive)
- inhibition of aggregation [2]: 7% (inactive)
- nuclei count [2]: 127%
- inhibition [3]: 18.3% (inactive)
- nuclei count [3]: 116%
- fluorescence slope [4]: -0.242 (inactive)
- NADPH fluorescence slope [5]: -2.5e-06 (inactive)
- fluorescence slope [6]: 0.00706 (inactive)
- inhibition [7]: -8.58% (inactive)
- inhibition [8]: -50.2% (inactive)

Structure (SMILES): O=C(CCCn1c(=S)[nH]c2ccccc2c1=O)N1CCCCC1
- cell count [1]: 452
- inhibition [1]: -6.2% (inactive)
- inhibition of aggregation [2]: 6.5% (inactive)
- nuclei count [2]: 123%
- inhibition [3]: 1.4% (inactive)
- nuclei count [3]: 106%
- fluorescence slope [4]: -0.451 (inactive)
- NADPH fluorescence slope [5]: 2.5e-05 (inactive)
- fluorescence slope [6]: 0.00588 (inactive)
- inhibition [7]: -0.408% (inactive)
- inhibition [8]: 6.14% (inactive)

Structure (SMILES): COc1ccccc1CNC(=O)CCn1c(=O)[nH]c2ccsc2c1=O
- cell count [1]: 504
- inhibition [1]: 1.1% (inactive)
- inhibition of aggregation [2]: 6.6% (inactive)
- nuclei count [2]: 111%
- inhibition [3]: 9.6% (inactive)
- nuclei count [3]: 110%
- fluorescence slope [4]: -0.266 (inactive)
- NADPH fluorescence slope [5]: -3e-05 (inactive)
- fluorescence slope [6]: 0.0062 (inactive)
- inhibition [7]: 16.6% (inactive)
- inhibition [8]: -5.76% (inactive)

Structure (SMILES): CCOC(=O)CSc1nc2ccccc2n2cnnc12
- cell count [1]: 315
- inhibition [1]: -1.4% (inactive)
- inhibition of aggregation [2]: 13.5% (inactive)
- nuclei count [2]: 103%
- inhibition [3]: -4% (inactive)
- nuclei count [3]: 113%
- fluorescence slope [4]: -0.327 (inactive)
- NADPH fluorescence slope [5]: -5.9e-05 (inactive)
- fluorescence slope [6]: 0.00582 (inactive)
- inhibition [7]: 2.3% (inactive)
- inhibition [8]: 8.27% (inactive)

Structure (SMILES): N#CC1=C(N)n2c(s/c(=C\c3ccco3)c2=O)=C(C#N)C1c1ccco1 (centres undefined)
- cell count [1]: 422
- inhibition [1]: -2.2% (inactive)
- inhibition of aggregation [2]: 8.3% (inactive)
- nuclei count [2]: 106%
- inhibition [3]: -34.4% (inactive)
- nuclei count [3]: 116%
- fluorescence slope [4]: -0.565 (inactive)
- NADPH fluorescence slope [5]: -3.6e-05 (inactive)
- fluorescence slope [6]: 0.00353 (inactive)
- inhibition [7]: 19.5% (inactive)
- inhibition [8]: 38% (inactive)

Structure (SMILES): Cc1nc(CNS(=O)(=O)c2ccc3c(c2)OCCO3)cs1
- cell count [1]: 309
- inhibition [1]: 0.5% (inactive)
- inhibition of aggregation [2]: 10.1% (inactive)
- nuclei count [2]: 106%
- inhibition [3]: 12.1% (inactive)
- nuclei count [3]: 110%
- fluorescence slope [4]: -0.568 (inactive)
- NADPH fluorescence slope [5]: -2.7e-05 (inactive)
- fluorescence slope [6]: 0.00404 (inactive)
- inhibition [7]: -8.22% (inactive)
- inhibition [8]: -38.6% (inactive)

Structure (SMILES): CCN(C(=O)CN1CCN(c2ccccc2OC)CC1)c1c(N)n(Cc2ccccc2)c(=O)[nH]c1=O
- cell count [1]: 471
- inhibition [1]: 1.1% (inactive)
- inhibition of aggregation [2]: -18.1% (inactive)
- nuclei count [2]: 63.9%
- inhibition [3]: -52.2% (inactive)
- nuclei count [3]: 102%
- fluorescence slope [4]: -0.424 (inactive)
- NADPH fluorescence slope [5]: -0.000102 (inactive)
- fluorescence slope [6]: 0.00639 (inactive)
- inhibition [7]: 9.1% (inactive)
- inhibition [8]: 25.4% (inactive)

Structure (SMILES): COc1cc(C)nc(NS(=O)(=O)c2ccc(C)cc2)n1
- cell count [1]: 399
- inhibition [1]: 3.9% (inactive)
- inhibition of aggregation [2]: -0.3% (inactive)
- nuclei count [2]: 97.2%
- inhibition [3]: -45.6% (inactive)
- nuclei count [3]: 109%
- fluorescence slope [4]: -0.563 (inactive)
- NADPH fluorescence slope [5]: -2.7e-05 (inactive)
- fluorescence slope [6]: 0.00648 (inactive)
- inhibition [7]: 20.8% (inactive)
- inhibition [8]: 23% (inactive)

Structure (SMILES): CCSc1oc(-c2ccco2)nc1S(=O)(=O)c1ccccc1
- cell count [1]: 584
- inhibition [1]: -7.9% (inactive)
- inhibition of aggregation [2]: -18% (inactive)
- nuclei count [2]: 107%
- inhibition [3]: 4.3% (inactive)
- nuclei count [3]: 105%
- fluorescence slope [4]: -0.316 (inactive)
- NADPH fluorescence slope [5]: -2.1e-05 (inactive)
- fluorescence slope [6]: 0.00508 (inactive)
- inhibition [7]: -7.74% (inactive)
- inhibition [8]: -0.253% (inactive)

Structure (SMILES): COc1ccccc1NC(=O)c1nnn(CC(=O)Nc2ccccc2)c1N
- cell count [1]: 234
- inhibition [1]: -4.4% (inactive)
- inhibition of aggregation [2]: -30.9% (inactive)
- nuclei count [2]: 95.9%
- inhibition [3]: -9.9% (inactive)
- nuclei count [3]: 103%
- fluorescence slope [4]: -0.416 (inactive)
- NADPH fluorescence slope [5]: 5.5e-05 (inactive)
- fluorescence slope [6]: 0.00673 (inactive)
- inhibition [7]: 9.85% (inactive)
- inhibition [8]: 23.6% (inactive)

Structure (SMILES): O=C(CCn1c(=O)sc2ccccc21)NC1=NCCS1
- cell count [1]: 620
- inhibition [1]: -25.8% (inactive)
- inhibition of aggregation [2]: 8.6% (inactive)
- nuclei count [2]: 102%
- inhibition [3]: -118% (inactive)
- nuclei count [3]: 121%
- fluorescence slope [4]: -0.464 (inactive)
- NADPH fluorescence slope [5]: 8e-05 (inactive)
- fluorescence slope [6]: 0.00544 (inactive)
- inhibition [7]: -9.67% (inactive)
- inhibition [8]: -5.87% (inactive)

Structure (SMILES): CN1CCCN(C(=O)c2cc(=O)[nH]c3ccccc23)c2nc3ccccc3nc21
- cell count [1]: 369
- inhibition [1]: -0.6% (inactive)
- inhibition of aggregation [2]: 5.4% (inactive)
- nuclei count [2]: 101%
- inhibition [3]: -33% (inactive)
- nuclei count [3]: 117%
- fluorescence slope [4]: -0.394 (inactive)
- NADPH fluorescence slope [5]: -0.000122 (inactive)
- fluorescence slope [6]: 0.00653 (inactive)
- inhibition [7]: 16.3% (inactive)
- inhibition [8]: 34.1% (inactive)

Structure (SMILES): COc1ccccc1-c1ccc(Nc2cccc(C(C)=O)c2)nn1
- cell count [1]: 319
- inhibition [1]: -11.3% (inactive)
- inhibition of aggregation [2]: -0.2% (inactive)
- nuclei count [2]: 74.7%
- inhibition [3]: 0.3% (inactive)
- nuclei count [3]: 103%
- fluorescence slope [4]: -0.576 (inactive)
- NADPH fluorescence slope [5]: -6e-05 (inactive)
- fluorescence slope [6]: 0.00562 (inactive)
- inhibition [7]: 12.1% (inactive)
- inhibition [8]: -36.2% (inactive)

Structure (SMILES): CCOC(=O)C(NC(=O)C1CCCN1C(=O)OCc1ccccc1)C(=O)OCC (centres undefined)
- cell count [1]: 586
- inhibition [1]: 7.2% (inactive)
- inhibition of aggregation [2]: -1.6% (inactive)
- nuclei count [2]: 105%
- inhibition [3]: -11% (inactive)
- nuclei count [3]: 97.9%
- fluorescence slope [4]: -0.567 (inactive)
- NADPH fluorescence slope [5]: -1.7e-05 (inactive)
- fluorescence slope [6]: 0.00516 (inactive)
- inhibition [7]: 20.4% (inactive)
- inhibition [8]: 32% (inactive)
